# Measured values published in ChEMBL document CHEMBL2029334 (Bioorg Med Chem Lett, 2012).
# Activity calls are given as the source filed them. The rule behind the calls is not given here.
# Experiments:
# [1] = target: Sodium-dependent dopamine transporter (Rattus norvegicus, UniProt P23977); test: Displacement of 3H-WIN-35428 from DAT in rat striata after 120 mins
# Rattus norvegicus [2] = test: Wake promoting activity in rat assessed as total time awake at 100 mg/kg, ip over a period of 3 hrs after dosing; format: functional; details: route intraperitoneal
# Cytochrome P450 2C19 = Cytochrome P450 2C19 (Homo sapiens, UniProt P33261); test: Inhibition of CYP2C19; format: ADME
# Canis familiaris = species: Canis familiaris; test: Wake promoting activity in dog; format: functional, organism-based; details: Canis lupus familiaris
# CYP2C19 = CYP2C19 (Homo sapiens, UniProt P33261); test: Inhibition of CYP2C19 at 10 uM; format: ADME
# Rattus norvegicus [3] = test: Wake promoting activity in rat assessed as total time awake at 30 mg/kg, ip over a period of 3 hrs after dosing; format: functional; details: route intraperitoneal
# [4] = Cmax in rat plasma at 116 mg/kg, ip; format: ADME, organism-based; design: dose 116 mg/kg, route intraperitoneal
# [5] = Tmax in rat plasma at 116 mg/kg, ip; format: ADME, organism-based; design: dose 116 mg/kg, route intraperitoneal
# Plasma [6] = test: AUC (0 to t) in rat plasma at 116 mg/kg, ip; format: ADME, organism-based; design: dose 116 mg/kg, route intraperitoneal; details: in vivo
# [7] = Cmax in rat brain at 116 mg/kg, ip; format: ADME, organism-based; design: dose 116 mg/kg, route intraperitoneal
# [8] = Tmax in rat brain at 116 mg/kg, ip; format: ADME, organism-based; design: dose 116 mg/kg, route intraperitoneal
# Brain [9] = test: AUC (0 to t) in rat brain at 116 mg/kg, ip; format: ADME, organism-based; design: dose 116 mg/kg, route intraperitoneal; details: in vivo
# Plasma [10] = test: Cmax in rat plasma assessed as 9H-fluoren-9-ol at 116 mg/kg, ip; format: ADME, organism-based; design: dose 116 mg/kg, route intraperitoneal; details: in vivo
# How it was run: (§1)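 Rats received the parent compound at 116 mg/kg ip in 0.5% methylcellulose/0.2% Tween 80. The metabolite was measured in plasma and brain over time. Cmax is given in ng/g, Tmax in h, and AUC0-t in ng h/g. Values are mean ± SEM, n = 3.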
# Plasma [11] = test: Tmax in rat plasma assessed as 9H-fluoren-9-ol at 116 mg/kg, ip; format: ADME, organism-based; design: dose 116 mg/kg, route intraperitoneal; details: in vivo; how it was run: as §1
# Plasma [12] = test: AUC (0 to t) in rat plasma assessed as 9H-fluoren-9-ol at 116 mg/kg, ip; format: ADME, organism-based; design: dose 116 mg/kg, route intraperitoneal; details: in vivo; how it was run: as §1
# Brain [13] = test: Cmax in rat brain assessed as 9H-fluoren-9-ol at 116 mg/kg, ip; format: ADME, organism-based; design: dose 116 mg/kg, route intraperitoneal; details: in vivo; how it was run: as §1
# Brain [14] = test: Tmax in rat brain assessed as 9H-fluoren-9-ol at 116 mg/kg, ip; format: ADME, organism-based; design: dose 116 mg/kg, route intraperitoneal; details: in vivo; how it was run: as §1
# Brain [15] = test: AUC (0 to t) in rat brain assessed as 9H-fluoren-9-ol at 116 mg/kg, ip; format: ADME, organism-based; design: dose 116 mg/kg, route intraperitoneal; details: in vivo; how it was run: as §1
# Plasma [16] = test: Cmax in rat plasma assessed as 9H-fluoren-9-one at 116 mg/kg, ip; format: ADME, organism-based; design: dose 116 mg/kg, route intraperitoneal; details: in vivo; how it was run: as §1
# Plasma [17] = test: Tmax in rat plasma assessed as 9H-fluoren-9-one at 116 mg/kg, ip; format: ADME, organism-based; design: dose 116 mg/kg, route intraperitoneal; details: in vivo; how it was run: as §1
# Plasma [18] = test: AUC (0 to t) in rat plasma assessed as 9H-fluoren-9-one at 116 mg/kg, ip; format: ADME, organism-based; design: dose 116 mg/kg, route intraperitoneal; details: in vivo; how it was run: as §1
# Brain [19] = test: Cmax in rat brain assessed as 9H-fluoren-9-one at 116 mg/kg, ip; format: ADME, organism-based; design: dose 116 mg/kg, route intraperitoneal; details: in vivo; how it was run: as §1
# Brain [20] = test: Tmax in rat brain assessed as 9H-fluoren-9-one at 116 mg/kg, ip; format: ADME, organism-based; design: dose 116 mg/kg, route intraperitoneal; details: in vivo; how it was run: as §1
# Brain [21] = test: AUC (0 to t) in rat brain assessed as 9H-fluoren-9-one at 116 mg/kg, ip; format: ADME, organism-based; design: dose 116 mg/kg, route intraperitoneal; details: in vivo; how it was run: as §1
# Cytochrome P450 3A4 = Cytochrome P450 3A4 (Homo sapiens, UniProt P08684); test: Inhibition of CYP3A4; format: ADME
# Cytochrome P450 2D6 = Cytochrome P450 2D6 (Homo sapiens, UniProt P10635); test: Inhibition of CYP2D6; format: ADME
# Plasma [22] = test: Plasma concentration in human at efficacious dose; format: ADME, cell-free
# Chain of Cytochrome P450 2C19 (P33261 whole entry): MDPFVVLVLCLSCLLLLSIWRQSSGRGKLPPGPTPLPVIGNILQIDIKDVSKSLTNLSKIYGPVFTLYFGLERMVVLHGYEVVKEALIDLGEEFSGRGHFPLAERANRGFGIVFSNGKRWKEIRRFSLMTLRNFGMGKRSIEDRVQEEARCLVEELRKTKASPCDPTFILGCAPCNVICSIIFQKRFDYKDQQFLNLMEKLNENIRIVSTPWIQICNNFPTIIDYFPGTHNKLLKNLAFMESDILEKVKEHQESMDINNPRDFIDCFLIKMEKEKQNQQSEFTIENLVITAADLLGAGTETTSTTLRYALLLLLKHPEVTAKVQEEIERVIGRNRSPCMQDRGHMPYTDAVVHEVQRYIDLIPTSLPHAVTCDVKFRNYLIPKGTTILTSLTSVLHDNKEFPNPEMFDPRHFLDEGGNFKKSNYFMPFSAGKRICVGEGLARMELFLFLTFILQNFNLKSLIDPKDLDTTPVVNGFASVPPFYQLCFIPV
# Chain of CYP2C19 (P33261 whole entry): as above
# Chain of Sodium-dependent dopamine transporter (P23977 whole entry): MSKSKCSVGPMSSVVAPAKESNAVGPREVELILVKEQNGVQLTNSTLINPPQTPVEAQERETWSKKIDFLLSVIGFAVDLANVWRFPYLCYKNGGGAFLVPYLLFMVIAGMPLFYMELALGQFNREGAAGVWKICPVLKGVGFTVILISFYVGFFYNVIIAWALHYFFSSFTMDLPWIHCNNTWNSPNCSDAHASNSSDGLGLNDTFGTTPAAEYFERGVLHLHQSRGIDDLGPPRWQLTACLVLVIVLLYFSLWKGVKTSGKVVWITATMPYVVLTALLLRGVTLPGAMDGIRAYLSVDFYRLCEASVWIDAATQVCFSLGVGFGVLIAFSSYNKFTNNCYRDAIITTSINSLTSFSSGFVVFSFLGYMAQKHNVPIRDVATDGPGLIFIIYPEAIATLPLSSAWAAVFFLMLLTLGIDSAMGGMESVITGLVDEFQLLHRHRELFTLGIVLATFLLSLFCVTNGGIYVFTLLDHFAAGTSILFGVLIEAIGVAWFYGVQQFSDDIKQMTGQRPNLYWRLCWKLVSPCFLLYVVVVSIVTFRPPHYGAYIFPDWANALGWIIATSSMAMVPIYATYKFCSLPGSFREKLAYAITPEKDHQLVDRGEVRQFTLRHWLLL
# Chain of Cytochrome P450 2D6 (P10635 whole entry): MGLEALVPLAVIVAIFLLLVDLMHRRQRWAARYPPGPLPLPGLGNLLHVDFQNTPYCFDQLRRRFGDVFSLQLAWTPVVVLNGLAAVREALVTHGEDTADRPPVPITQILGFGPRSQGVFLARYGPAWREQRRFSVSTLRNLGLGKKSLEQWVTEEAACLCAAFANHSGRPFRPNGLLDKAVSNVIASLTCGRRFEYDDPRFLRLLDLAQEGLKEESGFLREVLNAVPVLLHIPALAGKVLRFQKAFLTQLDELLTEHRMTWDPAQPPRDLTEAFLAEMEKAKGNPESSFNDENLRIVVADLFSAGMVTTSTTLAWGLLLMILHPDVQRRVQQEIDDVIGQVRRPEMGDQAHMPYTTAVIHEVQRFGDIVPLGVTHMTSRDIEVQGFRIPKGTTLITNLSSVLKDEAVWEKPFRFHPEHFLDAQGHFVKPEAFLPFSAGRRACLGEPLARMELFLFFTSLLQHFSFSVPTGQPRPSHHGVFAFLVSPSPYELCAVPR
# Chain of Cytochrome P450 3A4 (P08684 whole entry): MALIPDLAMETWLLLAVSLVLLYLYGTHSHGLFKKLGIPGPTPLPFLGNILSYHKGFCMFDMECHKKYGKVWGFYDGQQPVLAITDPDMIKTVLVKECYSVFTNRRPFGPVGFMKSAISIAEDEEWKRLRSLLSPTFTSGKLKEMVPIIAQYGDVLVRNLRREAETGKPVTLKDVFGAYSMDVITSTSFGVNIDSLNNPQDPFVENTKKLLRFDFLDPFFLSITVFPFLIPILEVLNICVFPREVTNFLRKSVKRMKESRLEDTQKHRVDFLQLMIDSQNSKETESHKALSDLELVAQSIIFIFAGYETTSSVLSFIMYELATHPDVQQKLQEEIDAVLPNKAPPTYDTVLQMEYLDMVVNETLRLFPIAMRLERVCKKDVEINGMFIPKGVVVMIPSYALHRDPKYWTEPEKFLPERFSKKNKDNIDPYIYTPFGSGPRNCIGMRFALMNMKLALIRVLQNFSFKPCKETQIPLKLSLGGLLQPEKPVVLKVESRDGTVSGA
SMILES,IC50 [1] [µM],Time (Rattus norvegicus [2]) [min],IC50 (Cytochrome P450 2C19) [µM],Activity (Canis familiaris),also measured
C[C@H](NC(=O)C[S+]([O-])C1c2ccccc2-c2ccccc21)C(N)=O (mixture of isomers),> 100,151,> 100,inactive,–
CNC(=O)C[S+]([O-])C1c2ccccc2-c2ccccc21 (racemic),> 100,83,–,inactive,inhibition at 10 µM (CYP2C19): 48%
O=C(C[S+]([O-])C1c2ccccc2-c2ccccc21)N1CCNCC1 (racemic),> 100,–,> 100,inactive,Time (Rattus norvegicus [3]): 119 min
CC(=O)N1CCN(C(=O)C[S+]([O-])C2c3ccccc3-c3ccccc32)CC1 (racemic),> 100,–,> 100,inactive,Time (Rattus norvegicus [3]): 146 min; Cmax [4]: 6290 ng/g; Tmax [5]: 48 min; AUCt (Plasma [6]): 7501 ng·h/g; Cmax [7]: 416 ng/g; Tmax [8]: 48 min; AUCt (Brain [9]): 295 ng·h/g
OC1c2ccccc2-c2ccccc21,9,163,–,–,Cmax (Plasma [10]): 263 ng/g; Tmax (Plasma [11]): 120 min; AUCt (Plasma [12]): 1081 ng·h/g; Cmax (Brain [13]): 4384 ng/g; Tmax (Brain [14]): 48 min; AUCt (Brain [15]): 11639 ng·h/g
NC(=O)C[S+]([O-])C1c2ccccc2-c2ccccc21 (racemic),> 100,116,> 100,inactive,–
CC1([S+]([O-])CC(N)=O)c2ccccc2-c2ccccc21 (racemic),> 100,71,–,–,inhibition at 10 µM (CYP2C19): 26%
NC(=O)[C@H](CO)NC(=O)C[S+]([O-])C1c2ccccc2-c2ccccc21 (mixture of isomers),> 100,136,> 100,inactive,–
CCN(CC)C(=O)C[S+]([O-])C1c2ccccc2-c2ccccc21 (racemic),> 100,99,> 100,inactive,–
NC(=O)[C@@H]1CCCN1C(=O)C[S+]([O-])C1c2ccccc2-c2ccccc21 (mixture of isomers),> 100,169,> 100,inactive,–
O=C1c2ccccc2-c2ccccc21,–,–,–,–,Cmax (Plasma [16]): 255 ng/g; Tmax (Plasma [17]): 72 min; AUCt (Plasma [18]): 939 ng·h/g; Cmax (Brain [19]): 971 ng/g; Tmax (Brain [20]): 48 min; AUCt (Brain [21]): 2349 ng·h/g
O=C(C[S+]([O-])C1c2ccccc2-c2ccccc21)NCCO (racemic),> 100,167,> 100,inactive,–
O=C(C[S+]([O-])C1c2ccccc2-c2ccccc21)N1CCOCC1 (racemic),> 100,–,–,inactive,Time (Rattus norvegicus [3]): 158 min; inhibition at 10 µM (CYP2C19): 30%
NC(=O)CNC(=O)C[S+]([O-])C1c2ccccc2-c2ccccc21 (racemic),> 100,140,> 100,inactive,–
NC(=O)C[S+]([O-])C(c1ccccc1)c1ccccc1 (racemic) [MODAFINIL],–,117,–,inactive,inhibition (INH) (Cytochrome P450 3A4): Not Active; inhibition (INH) (Cytochrome P450 2D6): Not Active; concentration (Plasma [22]): > 30 µM
